Laboratory results published in ChEMBL document CHEMBL4689842, “EUbOPEN Chemogenomics Library wave 1” (2021).

Key:
Type in all cases: toxicity, cell-based
U2OS [1] = experiment: Incucyte cell viability with U2OS; conditions: human, 10 µM, compound concentration 10 uM; also: filed as whole numbers so only -1 and 0 and 1 occur
HEK-293T = experiment: Incucyte cell viability with HEK293T; conditions: human, 10 µM, compound concentration 10 uM; also: filed as whole numbers so only -1 and 0 and 1 occur
U2OS [2] = experiment: Multiplex assay against U2OS; conditions: human
How it was run: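 Compound was added to live cells that had been stained at seeding with Hoechst33342, BioTracker Green Microtubule Cytoskeleton Dye, MitoTracker Red and Annexin V Alexa Fluor 680, and imaging followed on a CQ1 microscope at 37°C and 5% CO2. CellPathfinder machine-learning gating divided cells into Hoechst high-intensity objects or normal cells, normal cells into healthy, pyknosed or fragmented nuclei, and pyknosed cells into mitotic or apoptotic. Tubulin, mitochondrial-mass and membrane-permeability phenotypes are per cents of healthy-nucleus cells.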

Fibroblast = experiment: Incucyte cell viability with human fibroblast; conditions: 10 µM, compound concentration 10 uM; also: filed as whole numbers so only -1 and 0 and 1 occur
[3] = 0 h, replicate number 1, timepoint 0 hours
[4] = 6 h, replicate number 1, timepoint 6 hours
[5] = 12 h, replicate number 1, timepoint 12 hours
[6] = 18 h, replicate number 1, timepoint 18 hours
[7] = 24 h, replicate number 1, timepoint 24 hours
[8] = 12 h, 1 µM, compound concentration 1 uM, replicate 1
[9] = 12 h, 1 µM, compound concentration 1 uM, replicate 2
[10] = 12 h, 10 µM, compound concentration 10 uM, replicate 1
[11] = 12 h, 10 µM, compound concentration 10 uM, replicate 2
[12] = 24 h, 1 µM, compound concentration 1 uM, replicate 1
[13] = 24 h, 1 µM, compound concentration 1 uM, replicate 2
[14] = 24 h, 10 µM, compound concentration 10 uM, replicate 1
[15] = 24 h, 10 µM, compound concentration 10 uM, replicate 2

## N#Cc1cnc(Nc2cc(NC[C@H]3CNCCO3)c(C(F)(F)F)cn2)cn1 [SRA-737]
U2OS [1]; [3]
  Growth Rate: 1
U2OS [1]; 0 h, replicate number 2, timepoint 0 hours
  Growth Rate: 0
U2OS [1]; [4]
  Growth Rate: 0
U2OS [1]; [5]
  Growth Rate: 0
U2OS [1]; [6]
  Growth Rate: 0
U2OS [1]; [7]
  Growth Rate: 0
HEK-293T; [3]
  Growth Rate: 0
HEK-293T; [4]
  Growth Rate: 0
HEK-293T; [5]
  Growth Rate: 0
HEK-293T; [6]
  Growth Rate: 0
HEK-293T; [7]
  Growth Rate: 0
U2OS [2]; [8]
  Population Apoptotic (%): 18%
  Population Fragmented Nuclei (%): 0%
  Population Healthy Nuclei (%): 89%
  Population Hoechst High Intensity Objects (%): 6%
  Population Membrane Permeable-Phenotype (%): 7%
  Population Mitochondria Different-Phenotype (%): 14%
  Population Mitotic Cells (%): 81%
  Population Normal (%): 93%
  Population Pyknosed Nuclei (%): 9%
  Population Tubulin-Different-Phenotype (%): 26%
  Total Cell Count: 249
U2OS [2]; [9]
  Population Apoptotic (%): 16%
  Population Fragmented Nuclei (%): 4%
  Population Healthy Nuclei (%): 90%
  Population Hoechst High Intensity Objects (%): 9%
  Population Membrane Permeable-Phenotype (%): 10%
  Population Mitochondria Different-Phenotype (%): 18%
  Population Mitotic Cells (%): 83%
  Population Normal (%): 90%
  Population Pyknosed Nuclei (%): 4%
  Population Tubulin-Different-Phenotype (%): 30%
  Total Cell Count: 142
U2OS [2]; [10]
  Population Apoptotic (%): 50%
  Population Fragmented Nuclei (%): 5%
  Population Healthy Nuclei (%): 87%
  Population Hoechst High Intensity Objects (%): 4%
  Population Membrane Permeable-Phenotype (%): 11%
  Population Mitochondria Different-Phenotype (%): 9%
  Population Mitotic Cells (%): 50%
  Population Normal (%): 95%
  Population Pyknosed Nuclei (%): 6%
  Population Tubulin-Different-Phenotype (%): 15%
  Total Cell Count: 193
U2OS [2]; [11]
  Population Apoptotic (%): 23%
  Population Fragmented Nuclei (%): 4%
  Population Healthy Nuclei (%): 85%
  Population Hoechst High Intensity Objects (%): 9%
  Population Membrane Permeable-Phenotype (%): 15%
  Population Mitochondria Different-Phenotype (%): 7%
  Population Mitotic Cells (%): 76%
  Population Normal (%): 90%
  Population Pyknosed Nuclei (%): 10%
  Population Tubulin-Different-Phenotype (%): 16%
  Total Cell Count: 143
U2OS [2]; [12]
  Population Apoptotic (%): 5%
  Population Fragmented Nuclei (%): 0%
  Population Membrane Permeable-Phenotype (%): 5%
  Population Mitochondria Different-Phenotype (%): 12%
  Population Mitotic Cells (%): 94%
  Population Pyknosed Nuclei (%): 5%
  Population Tubulin-Different-Phenotype (%): 31%
  Total Cell Count: 330
U2OS [2]; [13]
  Population Apoptotic (%): 0%
  Population Fragmented Nuclei (%): 2%
  Population Healthy Nuclei (%): 93%
  Population Hoechst High Intensity Objects (%): 3%
  Population Membrane Permeable-Phenotype (%): 6%
  Population Mitochondria Different-Phenotype (%): 23%
  Population Mitotic Cells (%): 100%
  Population Normal (%): 96%
  Population Pyknosed Nuclei (%): 4%
  Population Tubulin-Different-Phenotype (%): 38%
  Total Cell Count: 179
U2OS [2]; [14]
  Population Apoptotic (%): 18%
  Population Fragmented Nuclei (%): 4%
  Population Healthy Nuclei (%): 88%
  Population Hoechst High Intensity Objects (%): 4%
  Population Membrane Permeable-Phenotype (%): 8%
  Population Mitochondria Different-Phenotype (%): 10%
  Population Mitotic Cells (%): 81%
  Population Normal (%): 95%
  Population Pyknosed Nuclei (%): 6%
  Population Tubulin-Different-Phenotype (%): 19%
  Total Cell Count: 243
U2OS [2]; [15]
  Population Apoptotic (%): 50%
  Population Fragmented Nuclei (%): 5%
  Population Healthy Nuclei (%): 87%
  Population Hoechst High Intensity Objects (%): 8%
  Population Mitochondria Different-Phenotype (%): 19%
  Population Mitotic Cells (%): 50%
  Population Normal (%): 91%
  Population Tubulin-Different-Phenotype (%): 12%
  Total Cell Count: 168
Fibroblast; [3]
  Growth Rate: 0
Fibroblast; [4]
  Growth Rate: 1
Fibroblast; [5]
  Growth Rate: 1
Fibroblast; [6]
  Growth Rate: 1
Fibroblast; [7]
  Growth Rate: 0
Fibroblast; 24 h, replicate number 2, timepoint 24 hours
  Growth Rate: 1
